The source of these data is PMC2873786 (Organic & biomolecular chemistry, 2009).

The conditions of data set [1]: calculated, gas-phase; ref 18c; cited from earlier work.
For data set [2] the following is noted: cited from earlier work.
Data set [3] in a line: Inhibited autoxidation of styrene. To be noted: for kinh: 303 K in chlorobenzene, initiated by AMVN, styrene autoxidation; for inhibition rate constant, fold lower than for 1: relative to 1.
A further data set deals with T1, ovine COX-1 (Ovis aries, UniProt P05979).
T1 sequence (P05979 25-600): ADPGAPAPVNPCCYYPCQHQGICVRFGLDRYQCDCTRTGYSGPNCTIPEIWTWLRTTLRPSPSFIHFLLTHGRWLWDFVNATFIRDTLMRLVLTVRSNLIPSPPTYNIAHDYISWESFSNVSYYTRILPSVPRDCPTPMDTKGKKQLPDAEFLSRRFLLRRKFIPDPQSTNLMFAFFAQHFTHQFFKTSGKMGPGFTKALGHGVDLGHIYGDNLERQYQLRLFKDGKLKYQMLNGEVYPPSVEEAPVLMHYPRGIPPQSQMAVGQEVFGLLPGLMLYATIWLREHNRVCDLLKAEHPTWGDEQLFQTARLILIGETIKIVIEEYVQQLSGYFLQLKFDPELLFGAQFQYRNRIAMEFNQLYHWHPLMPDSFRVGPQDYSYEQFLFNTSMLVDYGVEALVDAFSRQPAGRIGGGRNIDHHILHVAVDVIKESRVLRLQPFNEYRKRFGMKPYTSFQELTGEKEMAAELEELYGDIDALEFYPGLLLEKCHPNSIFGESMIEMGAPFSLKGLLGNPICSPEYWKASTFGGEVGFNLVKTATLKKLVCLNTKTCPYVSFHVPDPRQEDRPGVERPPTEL
Nature of the data set: Inhibition of oCOX-1. Type of data set: biochemical. To be noted: for oCOX-1 inhibition (prostaglandin biosynthesis), fold more effective than ApAP: relative to ApAP; for oCOX-1 inhibition, fold less effective than 1: relative to 1. The method in brief:
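Ovine COX-1 was purified from ram seminal vesicles and held 30 min on ice with 2 equiv hematin in Tris·HCl pH 8.0 plus 500 μM phenol. It was then warmed 2 min at 37 °C with compound. The reaction used [¹⁴C]arachidonic acid (0.5 μM final, prewarmed 30 s) and was started with enzyme at 5.4 nM. It was quenched after 8 s with acidic ether–methanol containing BHA. Products were resolved by radio-TLC. Activity was expressed as % of control, 4–6 values per point.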

Data set [4] can be described thus: B3LYP calculated gas-phase O–H BDEs, ionization potentials and acidities. To be noted: predicted; 5a vs 2, 6a vs 3.
Data set [5] can be described thus: Spectrophotometric determination of pKa values. Format: physicochemical. The note with it: 298 K, 10 mM potassium phosphate, 200 mM KCl, spectrophotometry. The method in brief:
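UV spectra were recorded in buffer at varied pH, blank first. Compound was added from a 25 mM ethanol stock and the pH was remeasured. Aryloxide fraction came from absorbance at λmax, normalised between low- and high-pH limits. pKa was obtained by fitting the fraction versus pH to a sigmoidal function.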

Another data set addresses T2, oCOX-1 peroxidase (Ovis aries, UniProt P05979).
T2 sequence (P05979 25-600): T1 sequence (P05979 25-600)
In words: Effect on reduction of PPHP to PPA. Format: biochemical, ovine. To be noted: for peroxidase activation at low concentration: at 100 μM, compared with 1-3; for increase in peroxidase activity of oCOX-1: at a concentration of 1 mM, PPHP to PPA. The method in brief:
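Ovine COX-1 was held 30 min on ice with 2 equiv hematin in Tris·HCl pH 8.0 without phenol. It was warmed 5 min at 37 °C with or without compound. PPHP (10 μM final) was prewarmed 2 min. The reaction was started with enzyme at 5.4 nM and quenched after 8 s with ice-cold ether–methanol–citric acid. The organic phase was dried under nitrogen, redissolved in 65% methanol–water, and analysed by HPLC for PPA formation.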

The test system of a further data set is HepG2 cells. In words: Cytotoxicity assay with HepG2 cell line. Type of data set: cell-based, human. The note with it: for intracellular ATP levels, fold control levels: HepG2, 24 h exposure; for decrease of total intracellular ATP concentration compared to control: 2 mM (highest exposure level). The gist of the method: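 HepG2 cells (ATCC) were grown in DMEM with 10% FBS, non-essential amino acids, penicillin–streptomycin, pyruvate and glutamine, under 5% CO₂ at 37 °C. Cells were seeded at 10⁵ cells/mL with ethanol or water vehicle below 0.5%. Serial compound dilutions, up to 2 mM, were applied for 24 h with 2–3 replicates per dose. Cells were lysed for 5 min and ATP read by luciferin–luciferase luminescence after 10 min at room temperature. Values were taken relative to untreated control.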

The nature of data set [6]: Anodic peak potentials by differential pulse voltammetry. Type of data set: physicochemical. The note with it: 298 K versus Ag/AgCl, at the pKa. The gist of the method:
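Glassy carbon working electrode (alumina-polished between trials), Ag/AgCl reference, platinum wire counter. Buffer was 10 mM potassium phosphate with KCl electrolyte, pH set with KOH or HCl. Compound was added from a 25 mM ethanol stock, pH was measured, and the solution was argon-purged 1 min. DPV used 0.05 s pulse width, 0.2 s pulse period and 10 mV/s at 298 K. […].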

For data set [7] the following is noted: reference antioxidants; ref 27b; cited from earlier work.
For another data set, the target named is T3, oCOX-1 (Ovis aries, UniProt P05979).
T3 sequence (P05979 25-600): T1 sequence (P05979 25-600)
Nature of the data set: pH-dependent inhibition of COX-1. Format: biochemical, ovine. To be noted: pH 6.6 to 8.5; 0.5 mM 1; 1.0 mM 2 and 3. The method in brief:
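COX-1 radiolabelled arachidonic acid (0.5 μM) assay: hematin-reconstituted enzyme at 5.4 nM, 8 s reaction at 37 °C, radio-TLC. Buffers were Tris·HCl at pH 8.5, 8.0 and 7.4, and sodium phosphate at pH 8.0, 7.4 and 6.6, all with 500 μM phenol. Compound was present at 0.5 or 1.0 mM final. Activity was expressed as % of the uninhibited control in the same buffer and pH. Significance was tested by Student t-test.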

In data set [8] the target is T4, soybean lipoxygenase-1 (sLOX-1) (Glycine max, UniProt P08170).
T4 sequence (P08170 1-839): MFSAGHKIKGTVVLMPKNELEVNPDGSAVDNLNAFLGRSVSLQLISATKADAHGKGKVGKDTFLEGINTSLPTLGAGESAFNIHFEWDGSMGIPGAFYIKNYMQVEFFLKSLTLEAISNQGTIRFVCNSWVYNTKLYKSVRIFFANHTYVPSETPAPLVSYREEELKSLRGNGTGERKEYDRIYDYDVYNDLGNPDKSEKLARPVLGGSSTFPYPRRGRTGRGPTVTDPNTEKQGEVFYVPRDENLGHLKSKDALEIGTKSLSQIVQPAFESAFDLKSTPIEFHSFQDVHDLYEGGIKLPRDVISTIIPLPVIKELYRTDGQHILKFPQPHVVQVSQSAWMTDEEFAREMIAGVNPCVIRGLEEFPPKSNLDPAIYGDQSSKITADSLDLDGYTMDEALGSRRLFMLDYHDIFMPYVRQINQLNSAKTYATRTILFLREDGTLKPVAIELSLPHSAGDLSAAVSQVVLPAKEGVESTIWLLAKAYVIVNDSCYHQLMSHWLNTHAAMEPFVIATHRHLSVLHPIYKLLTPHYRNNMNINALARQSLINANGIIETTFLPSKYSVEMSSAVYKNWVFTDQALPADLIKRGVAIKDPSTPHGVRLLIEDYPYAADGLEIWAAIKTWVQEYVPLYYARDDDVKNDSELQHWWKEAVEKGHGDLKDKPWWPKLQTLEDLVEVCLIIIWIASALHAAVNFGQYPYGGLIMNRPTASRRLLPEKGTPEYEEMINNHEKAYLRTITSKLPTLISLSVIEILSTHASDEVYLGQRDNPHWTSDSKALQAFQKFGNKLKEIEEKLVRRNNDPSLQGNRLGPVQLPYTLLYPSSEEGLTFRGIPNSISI
In words: Inhibition of sLOX-1. Type of data set: biochemical. To be noted: up to 0.25 mM. The gist of the method:
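Soybean LOX-1 was purified from a commercial preparation. Linoleic acid (20 μM) was in 100 mM borate pH 9.2. Compound was added from ethanol at […] final (<5% ethanol), then enzyme at 3 nM final. Initial rates (<10% conversion) were followed at 234 nm as 13-HPODE formation. Rates were expressed relative to no-compound controls, 4–6 values per point, and IC50 was derived.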

The structures appear in SMILES notation. Read-outs that look alike come from different tables or passages of the source.

Turning to `CN(C)c1ccc(O)cc1` [4a, reference compound], in data set [1], the IP is reported as 157.7 kcal/mol and the “O–H BDE” value is reported as 76.0 kcal/mol. Further, the “stability under ambient conditions” value in data set [2] is reported as “too unstable”.

For `CN(C)c1ccc(O)cn1` [5a], in data set [1], the IP was 164.6 kcal/mol and the “O–H BDE” value is 77.0 kcal/mol. Further, the kinh in data set [3] is reported as 4.8 × 10^6 ^d M^−1 s^−1. Also, the “oCOX-1 inhibition (prostaglandin biosynthesis), fold more effective than ApAP” value at ovine COX-1 is listed as “ca. 12 fold”. In addition, the “O–H BDE lower than in 2 and 3” value in data set [4] was 5 to 6 kcal/mol. The same compound registered a pKa in [5] of 9.27. Also, the “effect on peroxidase activity at higher concentration” value on oCOX-1 peroxidase (above 100 μM) was “abolishes peroxidase activity”. The “peroxidase activation at low concentration” value on oCOX-1 peroxidase is reported as “greater peroxidase activation”. Also, the “effect on ATP production” value with HepG2 cells (HepG2, 24 h, by 500 μM exposure) was “eliminating ATP production”. The “intracellular ATP levels, fold control levels” value in the data set with HepG2 cells (10 μM) was “ca. 1.75 fold”. Also, the “cytotoxicity in preliminary HepG2 viability assays” value in the data set with HepG2 cells (HepG2 cell culture) is “relatively toxic”. In addition, the “Epa @ pKa” value in [6] was determined as 0.12 V. For the same compound, in data set [2], the “stability under ambient conditions” value is on record as “quite stable”.

Turning to `CN(C)c1ncc(O)cn1` [6a], in [1], the IP is 174.6 kcal/mol and the “O–H BDE” value is reported as 78.3 kcal/mol. Besides, the kinh in data set [3] is reported as 1.1 × 10^6 ^d M^−1 s^−1. For the same compound, the “oCOX-1 inhibition (prostaglandin biosynthesis), fold more effective than ApAP” value at ovine COX-1 is “ca. 12 fold”. The “O–H BDE lower than in 2 and 3” value in [4] is 5 to 6 kcal/mol. The compound further had a pKa in [5] of 8.18. Further, the “peroxidase activation at low concentration” value on oCOX-1 peroxidase was “greater peroxidase activation”. Further, in the data set on HepG2 cells (HepG2, 24 h), the “decrease of total intracellular ATP concentration compared to control” value is listed as 31.3 ± 1.0%. In the data set with HepG2 cells (HepG2, 24 h, beyond 1 mM), the “intracellular ATP concentration relative to control” value was “at or above the control”. Moreover, the “intracellular ATP levels, fold control levels” value with HepG2 cells (100 μM) is reported as “ca. 1.8 fold”. In addition, the “Epa @ pKa” value in [6] is 0.31 V. Also, the “stability under ambient conditions” value in [2] was “quite stable”.

With `Cc1cc(C(C)(C)C)c(O)c(C(C)(C)C)c1` [BHT, butylated hydroxytoluene], the kinh in [7] was 140000 M⁻¹ s⁻¹.

Take `CC(=O)Nc1ccc(O)cc1` [compound 1, Acetaminophen, reference compound]: the “pH-dependence of oCOX-1 inhibition” value on oCOX-1 is recorded as “did not change significantly”. For the same compound, the kinh in data set [3] and in data set [3] (listed as ApAP) was 500000 M⁻¹ s⁻¹ each time. Also, in [3] (relative to BHT), the “inhibition rate constant, fold larger than that of BHT” value was ~4 fold. This compound also showed an IC50 against ovine COX-1 of 250 µM. The “inhibition of sLOX-1” value in data set [8] was “does not inhibit”. At oCOX-1 peroxidase, the “increase in peroxidase activity of oCOX-1” value (shortened to “increase”) is recorded as 11 fold. Moreover, in the data set with HepG2 cells (HepG2, 24 h), the “decrease of total intracellular ATP concentration compared to control” value is recorded as 24.8 ± 1.0%. The “Epa @ pKa” value in data set [6] worked out at 0.32 V.

On to `CC(=O)Nc1ccc(O)cn1` [compound 2], for which, on oCOX-1, the “pH-dependence of oCOX-1 inhibition” value is “markedly improved at higher pH”. In data set [3], the kinh was determined as 40000 M⁻¹ s⁻¹ and the “inhibition rate constant, fold lower than for 1” value was found to be 12.5 fold. On ovine COX-1, the “oCOX-1 inhibition, fold less effective than 1” value is listed as “ca. 1.6 fold”. Further, the pKa in data set [5] was determined as 8.28. Further, at oCOX-1 peroxidase, the “increase” value was “only slightly”. In [6], the “Epa @ pKa” value was determined as 0.48 V.

Regarding `CC(=O)Nc1ncc(O)cn1` [compound 3], the “pH-dependence of oCOX-1 inhibition” value on oCOX-1 is given as “markedly improved at higher pH”. Besides, in data set [3], the kinh was 10000 M⁻¹ s⁻¹ and the “inhibition rate constant, fold lower than for 1” value came to 50 fold. Further, at ovine COX-1, the “oCOX-1 inhibition, fold less effective than 1” value is reported as ~3 fold. In addition, the pKa in data set [5] is 5.89. Besides, the “increase” value at oCOX-1 peroxidase is recorded as “only slightly”. Further, the “Epa @ pKa” value in [6] stood at 1.02 V.

Regarding `Cc1c(C)c2c(c(C)c1O)CC[C@@](C)(CCC[C@H](C)CCC[C@H](C)CCCC(C)C)O2` [α-tocopherol], the kinh in [7] is 3.2e+06 M⁻¹ s⁻¹.
